According to paper PMC9730744 (ACS Omega, 2022):
Marks after values point to notes of the source that are not given here.

Key:
rat synovial cells [1] = assay: LDH activity assay of synovial cells in vitro; type: cell-based; conditions: for LDH activity ± SD: 1 μM, supernatant of rat synovial cells, 48 h; for LDH content in the supernatant / damage to synovial cells (in words): compared with the normal group
Summary of the method: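 Log-phase rat synovial cells (2 × 10⁴/well) were cultured 48 h at 37 °C, 5% CO₂. They then received test compound at graded concentrations, methotrexate, or DMSO vehicle for 48 h. Plates were centrifuged 10 min, and supernatant LDH was assayed with a kit. Activity (U/L) = [(OD sample − OD control)/([…] − OD blank)] × 0.2 mM × 1000. Three independent experiments, each in triplicate.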

[2] = Acute toxicity test in mice; conditions: both, mouse, in vivo, po
Summary of the method: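 Single oral gavage of 0.4 mL test substance to SPF mice (18–22 g) after 1-week acclimatization at 22 ± 2 °C on a 12 h light/dark cycle. Mice were randomized into 10 groups, half male and half female, fasted 8 h before dosing and 2 h after. Mortality, death time and signs of poisoning were recorded over 14 days, and LD50 was taken as the acute toxicity measure.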

rat synovial cells [3] = assay: Morphology of rat synovial cells in vitro; type: cell-based; conditions: 1 μM, 48 h, Figure 3
Summary of the method: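 Synovial cells at 70–80% confluence were detached with 0.25% trypsin and seeded at 5000 cells/well in 24-well plates. Groups received test compound (1 μM), methotrexate (1 μM) or DMSO, with an untreated normal group. After 48 h culture, morphology was examined by cell imaging analysis.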

[4] = system: CFA-induced arthritis in rats; assay: Complete Freund's adjuvant induced arthritis in rats; type: in vivo, rat; conditions: for IL-6 content in serum after treatment / TNF-α content in serum after treatment: high dose (100 mg·kg^–1·d^–1) and low dose (50 mg·kg^–1·d^–1); for IL-6 content in serum after treatment: Figure 4c; for TNF-α content in serum after treatment: Figure 4d; for change of paw volume before and after treatment: oral
Summary of the method: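 SPF adult rats (200 ± 20 g) were acclimatized 2 weeks at 22 ± 3 °C and 40–70% humidity. Arthritis was induced with 0.1 mL CFA injected 2 cm from the tail root; the normal group received saline. From day 14 after induction, rats were dosed orally at 50 or 100 mg·kg⁻¹·d⁻¹ daily for 14 days. Paw volume was measured by toe volume meter before induction and on dosing days 1 and 14.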

[5] = system: TNF-α, IL-1β, and IL-6 in rat synovial cells; assay: Inflammatory cytokines in the rat synovial cell supernatant; type: cell-based; conditions: 1 μM, LPS 1 μg·mL^–1, compared with the LPS group, p < 0.01
Summary of the method: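 After 24 h they were stimulated with LPS (1 μg·mL⁻¹) for 24 h, then treated with test compound or methotrexate at 1 μM for 24 h. Supernatant was centrifuged at 3000 rpm for 15 min, and TNF-α, IL-1β and IL-6 were measured by ELISA. Three independent experiments, each in triplicate.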

[6] = system: TLR4, MyD88, NF-κB, and IκB in rat synovial cells; assay: TLR4/NF-κB signaling pathway protein expression in rat synovial cells; type: cell-based; conditions: 1 μM, LPS 1 μg·mL^–1, compared with the LPS group, p < 0.01
Summary of the method: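 Synovial cells (5000/well) were cultured 24 h, stimulated with LPS (1 μg·mL⁻¹) for 24 h, then treated with test compound at 1 μM for 24 h. Cells were fixed in 4% fixative for 45 min, permeabilized with 0.25% Triton for 15 min and blocked with 5% BSA for 10 min. Rabbit anti-rat primaries (1:100 or 1:200) were applied overnight at 4 °C, then FITC goat anti-rabbit (1:400, 30 min, 37 °C) and DAPI (1:800). Read-out was mean fluorescence intensity.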

rat synovial cells [7] = conditions: read-out: IC50, growth of synovial cells; cited from earlier work
[8] = 50 mg·kg^–1·d^–1 for 14 days, Figure 4a

Row | Structure (SMILES) | LDH activity ± SD (rat synovial cells [1]) | LDH content in the supernatant / damage to synovial cells (in words) (rat synovial cells [1]) | LD50 at 14 days [2] | morphology of rat synovial cells (rat synovial cells [3]) | IL-6 content in serum after treatment [4] | TNF-α content in serum after treatment [4] | change of paw volume before and after treatment [4, 8] | change of paw volume before and after treatment ([4]; 100 mg·kg^–1·d^–1 for 14 days, Figure 4b) | content of IL-1β in the supernatant [5] | content of IL-6 in the supernatant [5] | content of TNF-α in the supernatant [5] | expression of MyD88 [6] | expression of NF-κB [6] | expression of TLR4 [6] | expression of the IκB protein [6] | IC50 (rat synovial cells [7])
1 | O=C1C=C2CC[C@@H](C(=O)O)CC2C(=O)C1 (stereo partly drawn) [Compound 21] | 297.79 ± 49.6 U/L | little damage to synovial cells | – | – | – | – | – | – | – | – | – | – | – | – | – | –
2 | CCOC(=O)[C@@H]1CCC2=CC(=O)CC(=O)C2C1 (stereo partly drawn) [Compound 23] | 342.78 ± 22.74 ^c U/L | little damage to synovial cells | 2307 ± 7.37 mg/kg | significant concentration dependence on synovial cell injury | – | – | – | – | – | – | – | – | – | – | – | –
3 | O=C1C=C2CC[C@@H](C3CCC(=O)CC3)CC2C(=O)C1 (stereo partly drawn) [Compound 28, (7R)-7-(4-oxocyclohexyl)-6,7,8,8a-tetrahydronaphthalene-1, 3 (2H, 5H)-dione] | 375.29 ± 17.87 ^c U/L | little damage to synovial cells | – | significant concentration dependence on synovial cell injury | – | – | – | – | – | – | – | – | – | – | – | –
4 | O=C1C=C2CC[C@@H](O)CC2C(=O)C1 (stereo partly drawn) [Compound 32, (7R)-7-hydroxy-6,7,8,8a-tetrahydronaphthalene-1, 3 (2H, 5H)-dione] | 307.02 ± 30.86 ^c U/L | little damage to synovial cells | 2658 ± 9.06 mg/kg | significant concentration dependence on synovial cell injury | basically at a low level | decreased | little change | hardly changed | significantly decreased | significantly decreased | significantly decreased | significantly downregulated | significantly downregulated | significantly downregulated | significantly upregulated | –
5 | CC(=O)N[C@@H]1CCC2=CC(=O)CC(=O)C2C1 (stereo partly drawn) [Compound 33] | 264.24 ± 27.71 U/L | little damage to synovial cells | – | – | – | – | – | – | – | – | – | – | – | – | – | –
6 | O=C1C=C2CCC(F)(F)CC2C(=O)C1 (stereo not drawn) [Compound 36, 7,7-difluoro-6,7,8,8a-tetrahydronaphthalene-1,3 (2H, 5H)-dione] | 292.07 ± 31.56 U/L | little damage to synovial cells | 2709 ± 8.63 mg/kg | significant concentration dependence on synovial cell injury | – | – | – | – | – | – | – | – | – | – | – | –
7 | CC(C)[C@H]1CC[C@]2(C)C(=O)CCC(=O)C=C12 [Dysodensiol K] | – | – | – | – | – | – | – | – | – | – | – | – | – | – | – | 11.8 ± 0.23 µM
8 | CN(Cc1cnc2nc(N)nc(N)c2n1)c1ccc(C(=O)N[C@@H](CCC(=O)O)C(=O)O)cc1 [methotrexate, reference compound] | 438.75 ± 11.50 ^c U/L | significantly increased | 1368 ± 5.34 mg/kg | significantly damaged | basically at a low level | decreased | significant volume change | – | significantly decreased | significantly decreased | significantly decreased | significantly downregulated | significantly downregulated | significantly downregulated | significantly upregulated | –
